# According to ChEMBL document CHEMBL3098056, “Small molecule inhibitors of anthrax lethal factor toxin” (Bioorg Med Chem, 2014):
# What was measured:
# [1] = target: T1, Lethal factor (Bacillus anthracis, UniProt P15917)
# T1 sequence (P15917 whole entry): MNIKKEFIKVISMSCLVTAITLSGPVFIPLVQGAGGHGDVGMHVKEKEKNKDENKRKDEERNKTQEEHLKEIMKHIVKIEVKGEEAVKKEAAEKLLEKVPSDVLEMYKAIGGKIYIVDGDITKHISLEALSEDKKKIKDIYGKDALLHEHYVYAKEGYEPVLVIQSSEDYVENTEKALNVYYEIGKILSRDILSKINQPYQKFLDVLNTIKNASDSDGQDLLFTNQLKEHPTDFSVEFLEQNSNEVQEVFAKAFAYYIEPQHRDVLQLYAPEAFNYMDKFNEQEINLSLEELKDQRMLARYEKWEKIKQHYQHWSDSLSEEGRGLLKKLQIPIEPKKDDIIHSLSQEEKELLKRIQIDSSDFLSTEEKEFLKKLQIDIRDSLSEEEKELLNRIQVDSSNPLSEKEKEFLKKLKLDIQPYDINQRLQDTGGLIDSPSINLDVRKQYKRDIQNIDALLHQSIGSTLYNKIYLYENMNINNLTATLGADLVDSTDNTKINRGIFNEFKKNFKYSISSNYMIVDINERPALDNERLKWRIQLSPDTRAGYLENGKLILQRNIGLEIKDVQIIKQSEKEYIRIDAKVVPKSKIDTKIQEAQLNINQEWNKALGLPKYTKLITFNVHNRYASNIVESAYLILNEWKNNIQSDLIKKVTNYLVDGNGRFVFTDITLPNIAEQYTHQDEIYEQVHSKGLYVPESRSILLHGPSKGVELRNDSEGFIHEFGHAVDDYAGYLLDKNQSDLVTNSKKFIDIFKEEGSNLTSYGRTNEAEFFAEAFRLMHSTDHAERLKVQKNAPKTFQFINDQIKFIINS
# [2] = target: T2, Interstitial collagenase (Homo sapiens, UniProt P03956); experiment: Inhibition of human MMP-1 after 60 mins by FRET assay
# T2 sequence (P03956 whole entry): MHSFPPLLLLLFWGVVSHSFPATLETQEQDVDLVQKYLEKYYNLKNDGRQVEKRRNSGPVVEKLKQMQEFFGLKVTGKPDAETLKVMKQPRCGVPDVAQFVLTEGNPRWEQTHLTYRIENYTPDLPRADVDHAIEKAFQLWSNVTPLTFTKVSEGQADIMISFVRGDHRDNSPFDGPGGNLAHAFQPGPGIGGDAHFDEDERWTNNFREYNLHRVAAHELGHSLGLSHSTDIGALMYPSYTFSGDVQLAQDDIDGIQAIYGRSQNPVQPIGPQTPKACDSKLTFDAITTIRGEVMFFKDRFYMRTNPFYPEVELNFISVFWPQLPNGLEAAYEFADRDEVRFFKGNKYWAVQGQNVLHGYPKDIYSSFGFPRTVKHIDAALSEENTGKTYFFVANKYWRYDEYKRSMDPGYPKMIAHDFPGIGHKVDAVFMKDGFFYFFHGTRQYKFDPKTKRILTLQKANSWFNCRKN
# Summary of the method: (§1)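 MMP-1 (38 nM) or MMP-9 (13 nM) with 50 fluorogenic substrate in 50 mM MOPS pH 6.0 and 0.05% NP-40, 37 °C for 60 min (linear range 90 min). Stopped with acetic acid (0.5% final); emission at 440 nm, excitation at 340 nm.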
# [3] = target: T1, Lethal factor; experiment: Non-competitive inhibition of Bacillus anthracis lethal factor using 50 uM MCA-KKVYPYPME[dnp]K amide as substrate after 30 mins by Eadie-Hofstee plot analysis
# [4] = target: Matrix metalloproteinase-9 (Homo sapiens, UniProt P14780); experiment: Inhibition of human MMP-9 after 60 mins by FRET assay
# Sequence of Matrix metalloproteinase-9 (P14780 whole entry): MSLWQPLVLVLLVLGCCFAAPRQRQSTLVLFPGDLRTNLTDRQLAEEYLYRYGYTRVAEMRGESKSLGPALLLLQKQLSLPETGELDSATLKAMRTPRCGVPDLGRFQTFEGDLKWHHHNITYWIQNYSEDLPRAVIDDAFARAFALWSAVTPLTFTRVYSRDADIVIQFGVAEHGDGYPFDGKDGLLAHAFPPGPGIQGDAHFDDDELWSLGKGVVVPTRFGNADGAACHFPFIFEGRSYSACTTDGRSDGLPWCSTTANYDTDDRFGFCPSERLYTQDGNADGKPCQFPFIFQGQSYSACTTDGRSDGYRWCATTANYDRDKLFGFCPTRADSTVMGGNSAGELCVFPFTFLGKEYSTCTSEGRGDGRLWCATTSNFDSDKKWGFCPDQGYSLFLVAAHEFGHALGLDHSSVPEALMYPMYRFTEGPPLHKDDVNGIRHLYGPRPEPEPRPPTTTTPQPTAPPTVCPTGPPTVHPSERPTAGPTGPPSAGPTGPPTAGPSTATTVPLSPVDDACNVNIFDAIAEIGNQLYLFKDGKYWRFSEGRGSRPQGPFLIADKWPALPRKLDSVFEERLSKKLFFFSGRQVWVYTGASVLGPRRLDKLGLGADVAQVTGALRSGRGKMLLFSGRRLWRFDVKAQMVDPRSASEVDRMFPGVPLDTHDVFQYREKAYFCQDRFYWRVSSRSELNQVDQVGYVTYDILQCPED
# Summary of the method: as §1
# [5] = target: T1, Lethal factor; experiment: Non-competitive inhibition of Bacillus anthracis lethal factor using 25 uM MCA-KKVYPYPME[dnp]K amide as substrate after 30 mins by Eadie-Hofstee plot analysis
# [6] = target: T1, Lethal factor; experiment: Non-competitive inhibition of Bacillus anthracis lethal factor using 6.25 uM MCA-KKVYPYPME[dnp]K amide as substrate after 30 mins by Eadie-Hofstee plot analysis
# [7] = target: T1, Lethal factor; experiment: Non-competitive inhibition of Bacillus anthracis lethal factor using 12.5 uM MCA-KKVYPYPME[dnp]K amide as substrate after 30 mins by Eadie-Hofstee plot analysis
# [8] = target: Botulinum neurotoxin type A (Clostridium botulinum, UniProt P0DPI0); experiment: Inhibition of Clostridium bolulinum BoNT/A assessed as cleavage of MOCAc-Lys-Lys-Val-Tyr-Pro-Tyr-Pro-Met-Glu-Lys(Dnp)-NH2 after 40 mins by FRET assay
# Sequence of Botulinum neurotoxin type A (P0DPI0 2-448 limits assumed): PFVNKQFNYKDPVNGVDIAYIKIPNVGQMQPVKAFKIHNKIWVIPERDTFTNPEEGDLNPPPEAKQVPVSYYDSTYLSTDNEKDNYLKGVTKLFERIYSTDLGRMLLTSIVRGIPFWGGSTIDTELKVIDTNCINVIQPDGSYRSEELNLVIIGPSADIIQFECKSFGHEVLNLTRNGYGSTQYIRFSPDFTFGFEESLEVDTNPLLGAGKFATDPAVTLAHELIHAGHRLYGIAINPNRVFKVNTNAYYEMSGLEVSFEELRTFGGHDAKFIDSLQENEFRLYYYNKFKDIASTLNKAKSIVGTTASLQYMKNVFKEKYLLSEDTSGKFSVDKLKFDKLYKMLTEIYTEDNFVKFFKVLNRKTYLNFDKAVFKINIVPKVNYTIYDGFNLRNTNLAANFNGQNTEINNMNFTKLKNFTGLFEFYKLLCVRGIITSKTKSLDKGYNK
# Summary of the method: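 BoNT/A light chain (2 nM) in a 96-well FRET format. Reactions were stopped with acetic acid to 0.5% and cleaved-substrate fluorescence read at 485 nm with excitation at 398 nm. The same format served for IC50 and mechanism kinetics.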
# [9] = target: T1, Lethal factor; experiment: Non-competitive inhibition of Bacillus anthracis lethal factor using 3.12 uM MCA-KKVYPYPME[dnp]K amide as substrate after 30 mins by Eadie-Hofstee plot analysis
# [10] = target: T1, Lethal factor; experiment: Inhibition of Bacillus anthracis lethal factor assessed as MCA-KKVYPYPME[dnp]K amide cleavage after 30 mins by fluorescence plate reader analysis
# [11] = target: T1, Lethal factor; experiment: Non-competitive inhibition of Bacillus anthracis lethal factor assessed as MCA-KKVYPYPME[dnp]K amide cleavage after 30 mins by Eadie-Hofstee plot analysis
# [12] = target: T1, Lethal factor; experiment: Non-competitive inhibition of Bacillus anthracis lethal factor using 100 uM MCA-KKVYPYPME[dnp]K amide as substrate after 30 mins by Eadie-Hofstee plot analysis
# [13] = target: T1, Lethal factor; experiment: Inhibition of Bacillus anthracis lethal factor by fluorescence assay
# Summary of the method: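 FRET-based assay: LF cleaves a SNAP-derived fluorogenic peptide, and cleavage is read as a change in fluorescence.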
SMILES,Ki [1],IC50 [2],IC50 [3],IC50 [4],IC50 [5],IC50 [6],IC50 [7],IC50 [8],Ki [9],IC50 [10],Ki [11],IC50 [12],Ki [13]
Cc1cc(S(=O)(=O)N[C@@H](C(=O)NO)C2CCOCC2)ccc1F,0.024 µM,–,–,–,–,–,–,–,–,–,–,–,–
COc1ccccc1CCC(=O)Nc1ccc2nc(C)cc(N)c2c1,–,> 100 µM,1.1 µM,> 100 µM,0.952 µM,0.729 µM,0.841 µM,> 100 µM,0.478 µM,3 µM,2.88 µM,1.22 µM,–
O=c1oc2c(O)c(O)ccc2c2c1CCC2,–,–,–,–,–,–,–,–,–,–,–,–,0.57 µM
Cc1cc(N)c2cc(NC(=O)c3ccc(-c4ccc5ncccc5c4)cc3)ccc2n1,–,> 100 µM,1.16 µM,1.7 µM,1.22 µM,1.26 µM,1.25 µM,38 µM,1.26 µM,1.6 µM,1.14 µM,1.1 µM,–
